Test results taken from ChEMBL document CHEMBL4184148 (Bioorg Med Chem Lett, 2017).

How the values were obtained:
[1] = molecular target: Phosphatidylinositol 4,5-bisphosphate 3-kinase catalytic subunit delta isoform (Homo sapiens) (UniProt O00329); test: Binding affinity to wild-type human partial length PIK3CD (R108 to Q1044 residues) expressed in HEK293 cells at 1 uM by Kinomescan method relative to control; assay type: cell-based
[2] = molecular target: Ephrin type-A receptor 5 (Homo sapiens) (UniProt P54756); test: Binding affinity to wild-type human partial length EPHA5 (T627 to V930 residues) expressed in Escherichia coli BL21 at 1 uM by Kinomescan method relative to control
[3] = molecular target: Serine/threonine-protein kinase DCLK2 (Homo sapiens) (UniProt Q8N568); test: Binding affinity to wild-type human partial length DCAMKL2 (K273 to V664 residues) expressed in Escherichia coli BL21 at 1 uM by Kinomescan method relative to control
[4] = molecular target: Serine/threonine-protein kinase 17A (Homo sapiens) (UniProt Q9UEE5); test: Binding affinity to wild-type human partial length DRAK1 (R32 to E363 residues) expressed in Escherichia coli BL21 at 1 uM by Kinomescan method relative to control
[5] = molecular target: Serine/threonine-protein kinase PAK 3 (Homo sapiens) (UniProt O75914); test: Binding affinity to wild-type human full length PAK3 (M1 to R544 residues) expressed in Escherichia coli BL21 at 1 uM by Kinomescan method relative to control
Outline: (§1)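 Kinome-wide competition binding panel run by an outside provider, with each compound tested at a single concentration. Activity is read against the kinase panel.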

[6] = molecular target: Serine/threonine-protein kinase TAO1 (Homo sapiens) (UniProt Q7L7X3); test: Binding affinity to wild-type human partial length TAOK1 (M1 to A320 residues) expressed in HEK293 cells at 1 uM by Kinomescan method relative to control; assay type: cell-based
[7] = molecular target: Cyclin-dependent kinase-like 5 (Homo sapiens) (UniProt O76039); test: Binding affinity to wild-type human partial length CDKL5 (M1 to S337 residues) expressed in HEK293 cells at 1 uM by Kinomescan method relative to control; assay type: cell-based
[8] = molecular target: Serine/threonine-protein kinase B-raf (Homo sapiens) (UniProt P15056); test: Binding affinity to wild-type human partial length BRAF (S429 to E741 residues) expressed in HEK293 cells at 1 uM by Kinomescan method relative to control; assay type: cell-based
[9] = molecular target: Cyclin-dependent kinase 18 (Homo sapiens) (UniProt Q07002); test: Binding affinity to wild-type human full length PCTK3 (M3 to F474 residues) expressed in Escherichia coli BL21 at 1 uM by Kinomescan method relative to control; outline: as §1
[10] = molecular target: Mitogen-activated protein kinase kinase kinase 10 (Homo sapiens) (UniProt Q02779); test: Binding affinity to wild-type human partial length MLK2 (V52 to W380 residues) expressed in Escherichia coli BL21 at 1 uM by Kinomescan method relative to control
[11] = molecular target: MAP kinase-interacting serine/threonine-protein kinase 1 (Homo sapiens) (UniProt Q9BUB5); test: Binding affinity to wild-type human full length MKNK1 (M1 to L424 residues) expressed in HEK293 cells at 1 uM by Kinomescan method relative to control; assay type: cell-based
Outline: (§2)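 Run as one kinome-wide competition binding panel with each compound at a single fixed concentration. Results were plotted as a kinome-wide selectivity map.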

[12] = molecular target: Mitogen-activated protein kinase kinase kinase kinase 5 (Homo sapiens) (UniProt Q9Y4K4); test: Binding affinity to wild-type human partial length MAP4K5 (M1 to P297 residues) expressed in Escherichia coli BL21 at 1 uM by Kinomescan method relative to control
[13] = molecular target: Cyclin-dependent kinase 13 (Homo sapiens) (UniProt Q14004); test: Binding affinity to wild-type human partial length CDC2L5 (H675 to S1054 residues) expressed in HEK293 cells at 1 uM by Kinomescan method relative to control; assay type: cell-based
HEK293 = test: Cytotoxicity against human HEK293 cells assessed as reduction in cell viability up to 33.3 uM after 72 hrs by CellTiter-Glo assay relative to control; assay type: cell-based; details: hek293, 72 h
Outline: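 Cells were treated across a dose-response range for 72 h, and viability was read by CellTiter-Glo luminescence. Measurements were made in triplicate and reported with standard error.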

[14] = molecular target: Serine/threonine-protein kinase 35 (Homo sapiens) (UniProt Q8TDR2); test: Binding affinity to wild-type human partial length STK35 (G182 to A534 residues) expressed in Escherichia coli BL21 at 1 uM by Kinomescan method relative to control
[15] = molecular target: Serine/threonine-protein kinase 33 (Homo sapiens) (UniProt Q9BYT3); test: Binding affinity to wild-type human full length STK33 (M1 to L514 residues) expressed in Escherichia coli BL21 at 1 uM by Kinomescan method relative to control; outline: as §1
Sequence of Serine/threonine-protein kinase 33 (Homo sapiens) (Q9BYT3 whole entry, looked up, the tested form may be a part): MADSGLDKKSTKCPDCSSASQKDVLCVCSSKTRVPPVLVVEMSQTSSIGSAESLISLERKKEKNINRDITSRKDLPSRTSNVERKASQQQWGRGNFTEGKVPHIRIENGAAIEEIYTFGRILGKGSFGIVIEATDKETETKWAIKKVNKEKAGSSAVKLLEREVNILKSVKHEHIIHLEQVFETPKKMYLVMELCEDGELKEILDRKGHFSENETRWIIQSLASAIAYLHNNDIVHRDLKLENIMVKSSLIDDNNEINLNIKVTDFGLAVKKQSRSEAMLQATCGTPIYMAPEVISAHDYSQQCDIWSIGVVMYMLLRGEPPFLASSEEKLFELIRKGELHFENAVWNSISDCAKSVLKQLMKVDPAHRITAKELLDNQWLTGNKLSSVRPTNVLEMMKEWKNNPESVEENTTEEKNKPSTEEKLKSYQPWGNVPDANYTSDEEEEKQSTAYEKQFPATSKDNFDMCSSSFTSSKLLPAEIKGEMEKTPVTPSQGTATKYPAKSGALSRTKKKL

[16] = molecular target: Serine/threonine-protein kinase D2 (Homo sapiens) (UniProt Q9BZL6); test: Binding affinity to wild-type human partial length PRKD2 (A519 to E838 residues) expressed in Escherichia coli BL21 at 1 uM by Kinomescan method relative to control
Sequence of Serine/threonine-protein kinase D2 (Homo sapiens) (Q9BZL6 whole entry, the tested form may be a part): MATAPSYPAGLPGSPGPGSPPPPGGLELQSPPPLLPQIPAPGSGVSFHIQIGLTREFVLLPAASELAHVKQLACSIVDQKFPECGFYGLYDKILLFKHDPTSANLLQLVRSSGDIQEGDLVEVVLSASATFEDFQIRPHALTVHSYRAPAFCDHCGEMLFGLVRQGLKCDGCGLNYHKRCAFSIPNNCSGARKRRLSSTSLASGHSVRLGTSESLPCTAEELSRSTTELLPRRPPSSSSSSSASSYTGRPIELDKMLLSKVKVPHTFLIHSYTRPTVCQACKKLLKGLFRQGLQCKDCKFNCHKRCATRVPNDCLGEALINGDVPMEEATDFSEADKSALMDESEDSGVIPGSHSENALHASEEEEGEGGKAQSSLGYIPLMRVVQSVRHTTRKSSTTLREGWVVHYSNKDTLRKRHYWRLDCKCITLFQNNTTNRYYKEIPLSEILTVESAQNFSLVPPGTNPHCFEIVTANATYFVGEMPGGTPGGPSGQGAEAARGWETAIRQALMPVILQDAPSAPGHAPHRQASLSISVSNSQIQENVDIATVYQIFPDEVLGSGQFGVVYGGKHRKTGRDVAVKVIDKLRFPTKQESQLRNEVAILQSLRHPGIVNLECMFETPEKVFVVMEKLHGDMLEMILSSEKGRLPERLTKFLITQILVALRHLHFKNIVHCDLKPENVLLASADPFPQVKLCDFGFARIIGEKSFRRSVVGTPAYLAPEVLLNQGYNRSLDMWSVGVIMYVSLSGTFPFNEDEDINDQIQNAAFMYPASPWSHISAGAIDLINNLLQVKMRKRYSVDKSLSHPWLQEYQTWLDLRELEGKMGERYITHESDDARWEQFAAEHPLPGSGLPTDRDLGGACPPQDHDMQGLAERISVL

[17] = system: Tyrosine-protein kinase ABL1 (Homo sapiens), P00519 [M351T]; test: Binding affinity to human phosphorylated ABL1 M351T mutant (S229 to K512 residues) expressed in HEK293 cells at 1 uM by Kinomescan method relative to control; assay type: cell-based
[18] = molecular target: Cyclin-dependent kinase 17 (Homo sapiens) (UniProt Q00537); test: Binding affinity to wild-type human full length PCTK2 (M1 to F523 residues) expressed in Escherichia coli BL21 at 1 uM by Kinomescan method relative to control; outline: as §1
Sequence of Cyclin-dependent kinase 17 (Homo sapiens) (Q00537 whole entry, looked up, the tested form may be a part): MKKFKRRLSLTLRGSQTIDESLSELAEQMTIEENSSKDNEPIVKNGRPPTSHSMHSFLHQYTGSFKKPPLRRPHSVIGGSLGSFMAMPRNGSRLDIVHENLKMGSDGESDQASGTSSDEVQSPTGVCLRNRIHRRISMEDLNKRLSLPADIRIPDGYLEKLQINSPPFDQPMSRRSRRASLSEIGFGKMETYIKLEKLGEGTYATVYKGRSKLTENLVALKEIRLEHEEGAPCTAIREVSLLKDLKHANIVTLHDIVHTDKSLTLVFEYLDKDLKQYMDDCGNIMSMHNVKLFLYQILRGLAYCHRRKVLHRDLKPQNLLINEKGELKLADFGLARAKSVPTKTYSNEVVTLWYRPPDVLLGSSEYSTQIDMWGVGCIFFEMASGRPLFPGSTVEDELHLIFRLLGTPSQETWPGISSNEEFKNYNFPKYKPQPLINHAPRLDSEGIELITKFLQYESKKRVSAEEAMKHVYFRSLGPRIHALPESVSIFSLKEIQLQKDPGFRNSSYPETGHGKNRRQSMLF

[19] = molecular target: Cyclin-dependent kinase-like 2 (Homo sapiens) (UniProt Q92772); test: Binding affinity to wild-type human partial length CDKL2 (M1 to D327 residues) expressed in Escherichia coli BL21 at 1 uM by Kinomescan method relative to control
[20] = molecular target: TGF-beta receptor type-2 (Homo sapiens) (UniProt P37173); test: Binding affinity to wild-type human partial length TGFBR2 (I218 to K567 residues) expressed in Escherichia coli BL21 at 1 uM by Kinomescan method relative to control
Sequence of TGF-beta receptor type-2 (Homo sapiens) (P37173 whole entry, the tested form may be a part): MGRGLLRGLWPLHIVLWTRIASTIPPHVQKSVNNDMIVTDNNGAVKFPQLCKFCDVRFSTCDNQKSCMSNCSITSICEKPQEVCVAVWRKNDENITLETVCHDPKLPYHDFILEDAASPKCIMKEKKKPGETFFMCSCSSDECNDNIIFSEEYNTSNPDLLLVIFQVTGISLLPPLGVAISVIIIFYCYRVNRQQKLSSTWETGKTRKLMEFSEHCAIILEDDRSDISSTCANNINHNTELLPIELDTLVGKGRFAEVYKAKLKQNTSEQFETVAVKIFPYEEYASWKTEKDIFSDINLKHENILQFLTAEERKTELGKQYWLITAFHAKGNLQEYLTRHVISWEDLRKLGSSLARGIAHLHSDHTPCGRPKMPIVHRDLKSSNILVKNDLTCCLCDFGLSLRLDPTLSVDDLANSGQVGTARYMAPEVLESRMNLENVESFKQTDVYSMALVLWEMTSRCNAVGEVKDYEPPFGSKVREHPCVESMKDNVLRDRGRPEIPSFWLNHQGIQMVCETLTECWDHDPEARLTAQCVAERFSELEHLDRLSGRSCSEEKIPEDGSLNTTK

[21] = molecular target: Tyrosine-protein kinase HCK (Homo sapiens) (UniProt P08631); test: Binding affinity to wild-type human full length HCK (M22 to P526 residues) expressed in Escherichia coli BL21 at 1 uM by Kinomescan method relative to control; outline: as §2
Sequence of Tyrosine-protein kinase HCK (Homo sapiens) (P08631 2-526 limits assumed): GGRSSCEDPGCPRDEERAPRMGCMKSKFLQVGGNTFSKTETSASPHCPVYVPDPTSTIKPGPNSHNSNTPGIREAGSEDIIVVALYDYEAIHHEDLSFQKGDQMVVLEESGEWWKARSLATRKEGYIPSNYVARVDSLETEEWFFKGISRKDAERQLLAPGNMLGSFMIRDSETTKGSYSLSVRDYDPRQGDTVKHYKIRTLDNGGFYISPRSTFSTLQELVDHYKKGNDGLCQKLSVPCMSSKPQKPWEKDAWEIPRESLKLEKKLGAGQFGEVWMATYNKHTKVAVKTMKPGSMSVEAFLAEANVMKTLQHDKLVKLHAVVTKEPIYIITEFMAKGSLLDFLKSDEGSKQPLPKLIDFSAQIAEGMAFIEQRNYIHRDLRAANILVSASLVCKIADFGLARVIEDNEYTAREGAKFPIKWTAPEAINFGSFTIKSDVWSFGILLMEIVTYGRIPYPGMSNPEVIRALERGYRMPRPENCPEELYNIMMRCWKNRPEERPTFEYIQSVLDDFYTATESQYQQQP

[22] = molecular target: Fibroblast growth factor receptor 4 (Homo sapiens) (UniProt P22455); test: Binding affinity to wild-type human partial length FGFR4 (G402 to E713 residues) expressed in Escherichia coli BL21 at 1 uM by Kinomescan method relative to control
Sequence of Fibroblast growth factor receptor 4 (Homo sapiens) (P22455 22-802 limits assumed): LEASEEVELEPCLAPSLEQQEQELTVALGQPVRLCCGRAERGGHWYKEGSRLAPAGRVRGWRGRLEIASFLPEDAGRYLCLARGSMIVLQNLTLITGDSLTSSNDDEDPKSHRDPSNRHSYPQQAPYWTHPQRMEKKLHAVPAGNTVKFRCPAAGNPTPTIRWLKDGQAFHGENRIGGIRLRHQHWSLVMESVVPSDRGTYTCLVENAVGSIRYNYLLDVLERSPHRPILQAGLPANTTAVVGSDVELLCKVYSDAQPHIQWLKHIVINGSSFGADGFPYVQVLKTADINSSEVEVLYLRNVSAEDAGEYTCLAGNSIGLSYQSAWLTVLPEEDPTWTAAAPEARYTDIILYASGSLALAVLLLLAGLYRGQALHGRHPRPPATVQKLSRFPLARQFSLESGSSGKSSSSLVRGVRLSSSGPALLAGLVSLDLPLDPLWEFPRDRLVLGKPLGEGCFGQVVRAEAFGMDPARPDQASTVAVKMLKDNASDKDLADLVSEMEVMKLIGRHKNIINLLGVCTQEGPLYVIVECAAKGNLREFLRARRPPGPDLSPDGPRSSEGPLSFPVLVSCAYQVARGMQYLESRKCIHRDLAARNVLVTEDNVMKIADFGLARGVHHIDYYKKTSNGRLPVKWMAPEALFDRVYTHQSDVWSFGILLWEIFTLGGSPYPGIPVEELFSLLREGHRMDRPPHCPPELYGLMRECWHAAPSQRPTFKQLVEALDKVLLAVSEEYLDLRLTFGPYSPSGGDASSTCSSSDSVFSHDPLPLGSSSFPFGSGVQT

[23] = molecular target: Tyrosine-protein kinase BTK (Homo sapiens) (UniProt Q06187); test: Binding affinity to wild-type human full length BTK (M1 to S659 residues) expressed in HEK293 cells at 1 uM by Kinomescan method relative to control; assay type: cell-based
Sequence of Tyrosine-protein kinase BTK (Homo sapiens) (Q06187 whole entry, the tested form may be a part): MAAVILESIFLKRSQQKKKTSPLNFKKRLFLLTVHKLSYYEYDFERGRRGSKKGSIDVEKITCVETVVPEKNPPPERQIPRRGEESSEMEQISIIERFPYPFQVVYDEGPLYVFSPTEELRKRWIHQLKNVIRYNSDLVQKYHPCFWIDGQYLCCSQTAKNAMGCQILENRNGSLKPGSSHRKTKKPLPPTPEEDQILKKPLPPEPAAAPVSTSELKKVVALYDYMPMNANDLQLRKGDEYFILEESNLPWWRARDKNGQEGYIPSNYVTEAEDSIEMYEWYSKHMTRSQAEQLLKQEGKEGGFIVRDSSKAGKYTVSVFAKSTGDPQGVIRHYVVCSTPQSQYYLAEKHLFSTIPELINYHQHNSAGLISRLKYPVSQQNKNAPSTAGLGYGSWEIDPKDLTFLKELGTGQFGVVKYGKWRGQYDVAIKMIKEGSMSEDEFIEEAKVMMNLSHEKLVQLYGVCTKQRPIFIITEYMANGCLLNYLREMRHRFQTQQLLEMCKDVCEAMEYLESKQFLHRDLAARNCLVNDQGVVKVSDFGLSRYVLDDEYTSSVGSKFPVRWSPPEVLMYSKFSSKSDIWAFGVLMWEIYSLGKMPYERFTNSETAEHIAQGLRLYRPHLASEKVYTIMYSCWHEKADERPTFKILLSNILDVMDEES

[24] = molecular target: Serine/threonine-protein kinase 3 (Homo sapiens) (UniProt Q13188); test: Binding affinity to wild-type human partial length MST2 (D17 to E318 residues) expressed in Escherichia coli BL21 at 1 uM by Kinomescan method relative to control
Sequence of Serine/threonine-protein kinase 3 (Homo sapiens) (Q13188 whole entry, the tested form may be a part): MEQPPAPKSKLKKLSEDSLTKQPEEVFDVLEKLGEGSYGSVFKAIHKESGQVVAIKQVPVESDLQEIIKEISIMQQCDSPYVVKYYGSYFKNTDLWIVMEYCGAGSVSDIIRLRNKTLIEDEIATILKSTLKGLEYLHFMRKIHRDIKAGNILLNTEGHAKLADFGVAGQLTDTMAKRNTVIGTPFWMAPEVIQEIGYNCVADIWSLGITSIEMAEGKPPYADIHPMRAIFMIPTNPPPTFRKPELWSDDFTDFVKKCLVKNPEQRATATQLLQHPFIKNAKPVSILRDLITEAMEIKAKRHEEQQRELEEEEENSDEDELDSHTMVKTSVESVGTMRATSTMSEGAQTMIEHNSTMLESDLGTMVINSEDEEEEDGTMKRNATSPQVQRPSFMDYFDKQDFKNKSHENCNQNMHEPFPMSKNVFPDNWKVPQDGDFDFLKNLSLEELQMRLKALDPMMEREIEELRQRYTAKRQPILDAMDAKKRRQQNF

SMILES	Activity [1]	Activity [2]	Activity [3]	Activity [4]	Activity [5]	Activity [6]	Activity [7]	Activity [8]	Activity [9]	Activity [10]	Activity [11]	Activity [12]	Activity [13]	Activity (HEK293)	Activity [14]	Activity [15]	Activity [16]	Activity [17]	Activity [18]	Activity [19]	further results
C=CC(=O)Nc1ccc(C(=O)Nc2ccc(Nc3ncc4c(n3)N(C)c3ccc(C)cc3C(=O)N4C)cc2)cc1	55%	100%	78%	93%	69%	92%	98%	100%	99%	82%	95%	100%	99%	50%	96%	99%	98%	95%	99%	86%	Activity [20]: 96%; Activity [21]: 100%; Activity [22]: 74%; Activity [23]: 94%; Activity [24]: 100%
CCC(=O)Nc1ccc(C(=O)Nc2ccc(Nc3ncc4c(n3)N(C)c3ccc(C)cc3C(=O)N4C)cc2)cc1	75%	94%	81%	100%	55%	89%	89%	100%	86%	74%	96%	100%	100%	50%	77%	79%	98%	100%	100%	100%	Activity [20]: 100%; Activity [21]: 74%; Activity [22]: 97%; Activity [23]: 100%; Activity [24]: 70%
